From ChEMBL document CHEMBL1135980, “Novel angular benzophenazines: dual topoisomerase I and topoisomerase II inhibitors as potential anticancer agents” (J Med Chem, 2002)

Experiments:
NCI-H69 [1] = assay: Rf is the resistance factor and is the ratio of the IC50 on the resistant cell line over the IC50 on the parental H69/P cell line; format: functional, Homo sapiens
Summary of the method: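 Resistance factor computed as IC50 in H69/LX4 (Pgp-overexpressing) divided by IC50 in H69/P. Both IC50s come from a 5-6 day Alamar Blue proliferation assay.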

NCI-H69 [2] = assay: Cytotoxicity measured using the H69 parental (H69/P) human small cell lung carcinoma cell line; format: functional, cell-based
Summary of the method: (§1)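 H69/P (parental) or H69/LX4 (P-glycoprotein-overexpressing) human SCLC cells; compound added, then 5-6 days incubation; proliferation read with Alamar Blue.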

NCI-H69 [3] = assay: Cytotoxicity measured using the drug resistant, P-glycoprotein (Pgp) expressing human small cell lung carcinoma cell line H69/LX4; format: functional, cell-based; summary of the method: as §1

| Structure (SMILES) | Rf (NCI-H69 [1]) | IC50 (NCI-H69 [2]) [nM] | IC50 (NCI-H69 [3]) [nM] |
| --- | --- | --- | --- |
| CN(C)CCNC(=O)c1cccc2nc3ccc4ccc([N+](=O)[O-])cc4c3nc12 | 1.1 | 94 | 102 |
| CN(C)CCNC(=O)c1cccc2nc3ccc4c(OCc5ccccc5)cccc4c3nc12 | 1.6 | 556 | 882 |
| CC(=O)COc1cccc2c1ccc1nc3cccc(C(=O)NCCN(C)C)c3nc12 | 3.1 | 45 | 138 |
| CN(C)CCNC(=O)c1cccc2nc3ccc4c(CO)cccc4c3nc12 | 3.6 | 117 | 423 |
| CN(C)CCCOc1cccc2c1ccc1nc3cccc(C(=O)NCCN(C)C)c3nc12 | 0.8 | 116 | 91 |
| CC(=O)Nc1cccc2c1ccc1nc3cccc(C(=O)NCCN(C)C)c3nc12 | >10.7 | 468 | > 5000 |
| COc1ccc2ccc3nc4cccc(C(=O)NCCN(C)C)c4nc3c2c1 | 1 | 110 | 112 |
| COCCOc1cccc2c1ccc1nc3cccc(C(=O)NCCN(C)C)c3nc12 | 1.4 | 90 | 124 |
| CN(C)CCNC(=O)c1cccc2nc3ccc4c(OCCCC#N)cccc4c3nc12 | 1.5 | 39 | 58 |
| CC(=O)Oc1cccc2c1ccc1nc3cccc(C(=O)NCCN(C)C)c3nc12 | 2.8 | 24 | 67 |
| CN(C)CCNC(=O)c1cccc2nc3ccc4c(N(S(C)(=O)=O)S(C)(=O)=O)cccc4c3nc12 | >2.3 | 2140 | > 5000 |
| CCNC(=O)Oc1cccc2c1ccc1nc3cccc(C(=O)NCCN(C)C)c3nc12 | 1.6 | 64 | 103 |
| CNc1ccc2nc3ccc4c(OC)cccc4c3nc2c1C(=O)NCCN(C)C | 1.1 | 127 | 143 |
| COc1cccc2c1ccc1nc3cccc(C(=O)NCCN4CCOCC4)c3nc12 | 1.7 | 597 | 1000 |
| COc1cccc2c1ccc1nc3cccc(C(=O)N[C@@H](C)CN(C)C)c3nc12 | 1.3 | 96 | 121 |
| CN(C)CCNC(=O)c1cccc2nc3ccc4c(N)cccc4c3nc12 | 1.7 | 111 | 193 |
| CSc1cccc2c1ccc1nc3cccc(C(=O)NCCN(C)C)c3nc12 | 0.8 | 121 | 94 |
| COc1cccc2c1ccc1nc3cccc(C(=O)N[C@@H](CN(C)C)C(C)C)c3nc12 | 1 | 21 | 20 |
| CN(C)CCNC(=O)c1cccc2nc3ccc4c(S(C)(=O)=O)cccc4c3nc12 | 2.8 | 1360 | 3810 |
| CN(C)CCNC(=O)c1c(O)ccc2nc3ccc4c(O)cccc4c3nc12 | 1.3 | 19 | 25 |
| COc1cccc2c1ccc1nc3cccc(C(=O)NCC(C)N(C)C)c3nc12 (stereo not given) | 1.2 | 101 | 126 |
| COc1cccc2c1ccc1nc3cccc(C(=O)NC(CO)CN(C)C)c3nc12 (stereo not given) | 1.2 | 23 | 28 |
| CN(C)CCNC(=O)c1cccc2nc3ccc4c(OCCO)cccc4c3nc12 | 0.8 | 303 | 235 |

| Structure (SMILES) | Rf (NCI-H69 [1]) | IC50 (NCI-H69 [2]) [nM] | IC50 (NCI-H69 [3]) [nM] |
| --- | --- | --- | --- |
| COc1cc(C(=O)NCCN(C)C)c2nc3c(ccc4c(OC)cccc43)nc2c1 | 1.3 | 19 | 25 |
| CCOc1cccc2c1ccc1nc3cccc(C(=O)NCCN(C)C)c3nc12 | 3.7 | 49 | 182 |
| COc1cccc2c1ccc1nc3cccc(C(=O)NCC(O)CN)c3nc12 (stereo not given) | >9.7 | 515 | > 5000 |
| COc1cccc2c1ccc1nc3cccc(C(=O)NC(CN(C)C)C(=O)O)c3nc12 (stereo not given) | >23 | 211 | > 5000 |
| COc1cccc2c1ccc1nc3cccc(C(=O)NC(Cc4ccccc4)CN(C)C)c3nc12 (stereo not given) | 1.1 | 478 | 513 |
| CCOC(=O)COc1cccc2c1ccc1nc3cccc(C(=O)NCCN(C)C)c3nc12 | 0.9 | 587 | 506 |
| COc1cccc2c1ccc1nc3cccc(C(=O)NC(C)CN(C)C)c3nc12 (stereo not given) | 1.4 | 30 | 44 |
| COc1cccc2c1ccc1nc3ccc(N)c(C(=O)NCCN(C)C)c3nc12 | 0.85 | 34 | 29 |
| CNS(=O)(=O)c1cccc2c1ccc1nc3cccc(C(=O)NCCN(C)C)c3nc12 | >7.8 | 638 | > 5000 |
| CN(C)CCNC(=O)c1cccc2nc3ccc4ccc(O)cc4c3nc12 | 3.3 | 86 | 282 |
| COC(=O)C(CN(C)C)NC(=O)c1cccc2nc3ccc4c(OC)cccc4c3nc12 (stereo not given) | >10 | 468 | > 5000 |
| CN(C)CCNC(=O)c1cccc2nc3ccc4c(Br)cccc4c3nc12 | 2.2 | 77 | 171 |
| CN(C)CCNC(=O)c1cccc2nc3ccc4c(Cl)cccc4c3nc12 | 1.4 | 117 | 159 |
| CN(C)CCNC(=O)c1cccc2nc3ccc4c(NCC#N)cccc4c3nc12 | 1.5 | 103 | 155 |
| CC(C)Oc1cccc2c1ccc1nc3cccc(C(=O)NCCN(C)C)c3nc12 | 2.1 | 420 | 874 |
| COc1cccc2c1ccc1nc3cccc(C(=O)N[C@@H]4CCN(C)C4)c3nc12 | 1.6 | 79 | 128 |
| C#CCOc1cccc2c1ccc1nc3cccc(C(=O)NCCN(C)C)c3nc12 | 1.5 | 40 | 61 |
| COc1ccc2nc3ccc4c(OC)cccc4c3nc2c1C(=O)NCCN(C)C | 1.4 | 2640 | 3620 |
| CCC(CN(C)C)NC(=O)c1cccc2nc3ccc4c(OC)cccc4c3nc12 (stereo not given) | 1.1 | 107 | 118 |
| CCN(CC)CCNC(=O)c1cccc2nc3ccc4c(OC)cccc4c3nc12 | 2.4 | 412 | 1000 |
| CNCCNC(=O)c1cccc2nc3ccc4c(OC)cccc4c3nc12 | 2.4 | 99 | 234 |
| CN(C)CCNC(=O)c1cccc2nc3ccc4c(N(C)C)cccc4c3nc12 | 1.2 | 778 | 925 |
| CN(C)CCNC(=O)c1cccc2nc3ccc4c(OCC#N)cccc4c3nc12 | 0.9 | 28 | 24 |

| Structure (SMILES) | Rf (NCI-H69 [1]) | IC50 (NCI-H69 [2]) [nM] | IC50 (NCI-H69 [3]) [nM] |
| --- | --- | --- | --- |
| COc1cccc2c1ccc1nc3cccc(C(=O)NCCN4CCCCC4)c3nc12 | 2.1 | 156 | 330 |
| COc1cccc2c1ccc1nc3cc(Cl)cc(C(=O)NCCN(C)C)c3nc12 | 1 | 20 | 21 |
| COc1cccc2c1ccc1nc3cccc(C(=O)NC(CN(C)C)C(C)C)c3nc12 (stereo not given) | 0.7 | 35 | 25 |
| COc1cccc2c1ccc1nc3cccc(C(=O)N[C@@H](CN(C)C)[C@H](C)O)c3nc12 | 1 | 19 | 19 |
| Cc1cccc2c1ccc1nc3cccc(C(=O)NCCN(C)C)c3nc12 | 0.8 | 117 | 98 |
| CN(C)CCNC(=O)c1cccc2nc3ccc4c(OCCN5CCOCC5)cccc4c3nc12 | 2.4 | 99 | 236 |
| CN(C)CCNC(=O)c1cccc2nc3ccc4c(OCC(=O)O)cccc4c3nc12 | >1.3 | 3840 | > 5000 |
| COC(=O)c1cccc2c1ccc1nc3cccc(C(=O)NCCN(C)C)c3nc12 | 0.9 | 103 | 91 |
| COc1cccc2c1ccc1nc3cccc(C(=O)N[C@H](CO)CN(C)C)c3nc12 | 1.2 | 20 | 25 |
| COc1cccc2c1ccc1nc3cccc(C(=O)NCCCN(C)C)c3nc12 | 1.3 | 470 | 597 |
| COc1cccc2c1ccc1nc3cc(Br)cc(C(=O)NCCN(C)C)c3nc12 | 0.6 | 159 | 100 |
| CN(C)CCNC(=O)c1cccc2nc3ccc4c(C(=O)O)cccc4c3nc12 |  | > 5000 | > 5000 |
| COc1cccc2c1ccc1nc3cccc(C(=O)NC(C)(C)CN(C)C)c3nc12 | 1.5 | 435 | 642 |
| CN(C)CCNC(=O)c1cccc2nc3ccc4c(C#N)cccc4c3nc12 | 1.5 | 101 | 147 |
| CN(C)CCNC(=O)c1cccc2nc3ccc4cc([N+](=O)[O-])ccc4c3nc12 | 1.4 | 49 | 69 |
| COc1cccc2c1ccc1nc3ccc(O)c(C(=O)NCCN(C)C)c3nc12 | 1 | 103 | 107 |
| COc1ccc2c(ccc3nc4cccc(C(=O)NCCN(C)C)c4nc32)c1OC | 1.8 | 436 | 804 |
| CN(C)CCNC(=O)c1cccc2nc3ccc4c(F)cccc4c3nc12 | 0.7 | 111 | 78 |
| COc1cccc2c1ccc1nc3c(C)ccc(C(=O)NCCN(C)C)c3nc12 | 1.9 | 87 | 168 |
| COc1cccc2c1ccc1nc3cccc(C(=O)NCC(CN(C)C)N(C)C)c3nc12 (stereo not given) | 3.8 | 126 | 480 |
| COc1cccc2c1ccc1nc3cccc(C(=O)NCCN4CCCC4)c3nc12 | 1.9 | 40 | 77 |
